Test results taken from paper PMC7684530 (European Journal of Medicinal Chemistry, 2020).
“Also recorded” adds a separate entry of the source.

Tests used:
[1] = molecular target: T1, PqsR (Pseudomonas aeruginosa, UniProt Q9I4X0); assay: 10 μM spot test in the PAO1-L mCTX:PpqsA-lux bioreporter; type: cell-based, Pseudomonas aeruginosa PAO1-L; settings: 10 μM ligand concentration
T1 sequence (Q9I4X0 1-332): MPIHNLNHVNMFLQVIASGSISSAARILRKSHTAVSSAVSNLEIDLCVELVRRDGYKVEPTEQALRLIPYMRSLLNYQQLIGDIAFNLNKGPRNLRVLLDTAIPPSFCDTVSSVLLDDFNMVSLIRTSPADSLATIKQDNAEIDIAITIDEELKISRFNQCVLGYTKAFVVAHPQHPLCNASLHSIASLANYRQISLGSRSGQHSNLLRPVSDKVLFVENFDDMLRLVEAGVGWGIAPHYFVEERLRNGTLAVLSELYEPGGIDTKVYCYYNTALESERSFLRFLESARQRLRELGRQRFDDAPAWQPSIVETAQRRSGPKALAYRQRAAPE
Procedure, shortened: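 Single-concentration screen of the PAO1-L mCTX:PpqsA-lux strain in LB. The reporter was grown overnight at 37 °C to OD600 2.0–3.0 and diluted to OD600 0.02. A 20 μM compound solution in LB was mixed 1:1 with the cells (final 10 μM) in at least three wells. OD600 and luminescence were read every 30 min at 37 °C over 24 h. Activity (luminescence/OD600) was taken at the luminescence peak and compared with the DMSO control.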

[2] = molecular target: T1, PqsR; assay: PqsR bioreporter assay; type: cell-based, Pseudomonas aeruginosa PAO1-L; settings: for activity: read-out: IC50 value in PAO1-L
Procedure, shortened: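 Dose-response of the PAO1-L mCTX:PpqsA-lux reporter. Ten compound concentrations in LB came from two tenfold dilution series and were mixed 1:1 with PAO1-L diluted to OD600 0.02, giving final 31.6 μM to 1 nM, in triplicate. The plate was kinetically read at 37 °C over 24 h for OD600 and luminescence every 30 min. Values were taken at the luminescence peak (8–9 h), and log concentration was plotted against RLU/OD600.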

[3] = tested on: A549 lung epithelial cells; assay: Cytotoxicity; type: cell-based, human; settings: 0.1 to 100 μM, 16 h
[4] = Solubility in the cytotoxicity test buffer; type: physicochemical; settings: this concentration = 100 μM

| activity when screened at 10 μM (in words) [1] | activity [2] [%] | SMILES | other results |
| --- | --- | --- | --- |
| inactive; also recorded: inactivity |  | CC(C)c1noc(Cn2cnc3ccc(Cl)cc3c2=O)n1 [Compound 7] |  |
|  | > 50 | Cc1nc(Cn2cnc3ccc(Cl)cc3c2=O)cs1 [Compound 8, 6-Chloro-3-((2-methylthiazol-4-yl)methyl)quinazolin-4(3H)-one] |  |
|  | > 50 | O=c1c2cc(Cl)ccc2ncn1Cc1csc(C(F)(F)F)n1 [Compound 9, 6-Chloro-3-((2-(trifluoromethyl)thiazol-4-yl)methyl)quinazolin-4(3H)-one] |  |
|  | > 50 | CCc1nc(Cn2cnc3ccc(Cl)cc3c2=O)cs1 [Compound 10, 6-Chloro-3-((2-ethylthiazol-4-yl)methyl)quinazolin-4(3H)-one] |  |
|  | > 50 | N#CCc1nc(Cn2cnc3ccc(Cl)cc3c2=O)cs1 [Compound 11, 2-(4-((6-Chloro-4-oxoquinazolin-3(4H)-yl)methyl)thiazol-2-yl)acetonitrile] |  |
|  |  | CC(C)(C)c1nc(Cn2cnc3ccc(Cl)cc3c2=O)cs1 [Compound 12, 3-((2-(Tert-butyl)thiazol-4-yl)methyl)-6-chloroquinazolin-4(3H)-one] | activity in PAO1-L compared with 32 ([2]; ratio of IC50 values, strain PAO1-L): seven-fold stronger activity |
|  |  | CCCCCc1nc(Cn2cnc3ccc(Cl)cc3c2=O)cs1 [Compound 18, 6-Chloro-3-((2-pentylthiazol-4-yl)methyl)quinazolin-4(3H)-one] | cytotoxic concentration (no significant toxicity up to; LD50 not reached) [3]: > 100 µM; solubility in the test buffer [4]: neither compound was fully soluble above this concentration |
|  |  | CCCCCCc1nc(Cn2cnc3ccc(Cl)cc3c2=O)cs1 [Compound 19, 6-Chloro-3-((2-hexylthiazol-4-yl)methyl)quinazolin-4(3H)-one] | cytotoxic concentration (no significant toxicity up to; LD50 not reached) [3]: > 100 µM; solubility in the test buffer [4]: neither compound was fully soluble above this concentration |
| inactive | > 50 | O=c1c2cc(Cl)ccc2ncn1Cc1csc(-c2ccc([N+](=O)[O-])cc2)n1 [Compound 23, 6-Chloro-3-((2-(4-nitrophenyl)thiazol-4-yl)methyl)quinazolin-4(3H)-one] |  |
| no inhibition | > 50 | COCCNc1nc(Cn2cnc3ccc(Cl)cc3c2=O)cs1 [Compound 24, 6-Chloro-3-((2-((2-methoxyethyl)amino)thiazol-4-yl)methyl)quinazolin-4(3H)-one] |  |
| inactive | > 50 | NC(N)=Nc1nc(Cn2cnc3ccc(Cl)cc3c2=O)cs1 [Compound 26, 2-(4-((6-Chloro-4-oxoquinazolin-3(4H)-yl)methyl)thiazol-2-yl)guanidine] |  |
|  | > 50 | CC1CCN(c2ncc(Cn3cnc4ccc(Cl)cc4c3=O)s2)CC1 [Compound 27, 6-Chloro-3-((2-(4-methylpiperidin-1-yl)thiazol-5-yl)methyl)quinazolin-4-(3H)-one] |  |
|  | > 50 | O=c1c2cc(Cl)ccc2ncn1Cc1cnc(NC2CCCCC2)s1 [Compound 28, 6-Chloro-3-((2-(cyclohexylamino)thiazol-5-yl)methyl)quinazolin-4-(3H)-one] |  |
|  | > 50 | CN(CCO)c1ncc(Cn2cnc3ccc(Cl)cc3c2=O)s1 [Compound 29, 6-Chloro-3-((2-(2-hydroxyethyl(methyl)amino)thiazol-5-yl)methyl)quinazolin-4-(3H)-one] |  |
|  | > 50 | CCCCNc1ncc(Cn2cnc3ccc(Cl)cc3c2=O)s1 [Compound 30, 3-((2-(Butylamino)thiazol-5-yl)methyl)-6-chloroquinazolin-4(3H)-one] |  |
|  | > 50 | COCCNc1ncc(Cn2cnc3ccc(Cl)cc3c2=O)s1 [Compound 31, 6-Chloro-3-((2-((2-methoxyethyl)amino)thiazol-5-yl)methyl)quinazolin-4-(3H)-one] |  |
| inactive | > 50 | CCCCCc1nc(Cn2cnc3cc(Cl)ccc3c2=O)cs1 [Compound 33, 7-Chloro-3-((2-pentylthiazol-4-yl)methyl)quinazolin-4(3H)-one] |  |
| inactive; also recorded: inactivity | > 50 | CC(C)c1ncc(Cn2cnc3ccc(Cl)cc3c2=O)s1 [Compound 35, 6-Chloro-3-((2-isopropylthiazol-5-yl)methyl)quinazolin-4(3H)-one] |  |

| SMILES | activity when screened at 10 μM (in words) [1] | activity [2] [%] | other results |
| --- | --- | --- | --- |
| O=c1c2cc(Cl)ccc2ncn1Cc1cnc(Cl)s1 [Compound 34, 6-Chloro-3-((2-chlorothiazol-5-yl)methyl)quinazolin-4(3H)-one] |  | > 50 |  |
